This passage reports Activity and Ratio results from ChEMBL document CHEMBL1149321, “Synthesis, radiosynthesis, and biological evaluation of carbon-11 and iodine-123 labeled 2beta-carbomethoxy-3beta-[4'-((Z)-2-haloethenyl)phenyl]tropanes: candidate radioligands for in vivo imaging of the serotonin transporter” (J Med Chem, 2004).

Data set [1] concerns Rattus norvegicus. As to the kind of experiment: Distribution of the radio labelled compound in rest of rat brain after intravenous administration in presence of reboxetine after 60 min. The format is ADME, organism-based. Particulars: in vivo, 1 h. An outline of the steps: (§1)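 Male Sprague–Dawley rats (200–250 g) under ketamine/xylazine anaesthesia with tail-vein cannulas. Blocker or none given 15 min before ~20 μCi [123I] tracer iv in 0.2 mL 10% ethanol/saline; blocker dose 4 mg/kg.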

Data set [2] in a line: Ratio of radioactivity in striatum of rat brain to that of rat cerebellum after intravenous administration after 30 min. The format is functional. In short, it runs like this:
(§2)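 Male Sprague–Dawley rats (200–250 g) given ~20 μCi [123I] tracer iv in 0.2 mL 10% ethanol/saline under ketamine/xylazine; killed at 5, 30, 60, 120 min (n = 5; n = 4 at 120 min). Brain regions dissected, gamma counted, decay-corrected to %ID/g; regional uptake divided by cerebellum.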

Data set [3] deals with Rattus norvegicus. In words: Distribution in frontal cortex of rat brain after intravenous administration by using [123I]-ZIET after 30 min. The format is ADME, organism-based. Particulars: in vivo, 0.5 h. An outline of the steps: (§3)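 Male Sprague–Dawley rats (200–250 g), fed ad libitum, given ~20 μCi radiotracer iv via tail-vein cannula in 0.2 mL 10% ethanol/saline under ketamine/xylazine im anesthesia. Killed at 5, 30, 60 or 120 min (n = 5; n = 4 at 120 min). Brain regions dissected, weighed, gamma-counted with dose standards, decay-corrected; mean %ID/g ± SE.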

The nature of data set [4]: Ratio of radioactivity in hypothalamus of rat brain to that of rat cerebellum after intravenous administration after 5 min. The data set is classed as functional. In short, it runs like this:
as §2

Data set [5] deals with Rattus norvegicus. As to the kind of experiment: Distribution in rest of rat brain after intravenous administration by using [123I]ZIET after 30 min. The data set is classed as ADME, organism-based. Particulars: in vivo, 0.5 h. An outline of the steps:
as §3

For data set [6], the system named is Rattus norvegicus. As to the kind of experiment: Distribution of the radio labelled compound in frontal cortex of rat brain after intravenous administration in presence of RTI-113 after 60 min. The format is ADME, organism-based. Particulars: in vivo, 1 h. An outline of the steps:
as §1

Data set [7] deals with Rattus norvegicus. As to the kind of experiment: Distribution of the radio labelled compound in cerebellum of rat brain after intravenous administration in presence of RTI-113 after 60 min. The data set is classed as ADME, organism-based. Particulars: in vivo, 1 h. An outline of the steps:
(§4)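 Male Sprague–Dawley rats (200–250 g), ketamine/xylazine anesthesia, tail-vein cannula. Blocker (4 mg/kg) or nothing given 15 min before iv [123I]ZIET in 10% ethanol/saline. Killed 60 min post-tracer.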

A short description of data set [8]: Ratio of radioactivity in hypothalamus of rat brain to that of rat cerebellum after intravenous administration after 120 min. The format is functional. An outline of the steps:
as §2

Data set [9] has as its system Rattus norvegicus. As to the kind of experiment: Distribution of the radio labelled compound in hippocampus of rat brain after intravenous administration in presence of citalopram after 60 min. The data set is classed as ADME, organism-based. As to conditions: in vivo, 1 h. An outline of the steps: as §1
Data set [10] relates to Rattus norvegicus. As to the kind of experiment: Distribution in cerebellum of rat brain after intravenous administration by using [123I]ZIET after 30 min. The data set is classed as ADME, organism-based. Particulars: in vivo, 0.5 h. In short, it runs like this: as §3
Data set [11] has as its system Rattus norvegicus. As to the kind of experiment: Distribution in blood […] after intravenous administration by using [123I]-ZIET after 60 min. Particulars: in vivo, 1 h. The data set is classed as ADME, organism-based. An outline of the steps:
as §3

Data set [12] concerns Rattus norvegicus. In words: Distribution in thyroid of rat brain after intravenous administration by using [123I]ZIET after 60 min. The data set is classed as ADME, organism-based, Thyroid gland. As to conditions: in vivo, 1 h. In short, it runs like this:
as §3

A short description of data set [13]: Ratio of radioactivity in brainstem of rat brain to that of rat cerebellum after intravenous administration after 30 min. The data set is classed as functional. An outline of the steps:
as §2

Data set [14] deals with Rattus norvegicus. In words: Distribution of the radio labelled compound in brainstem of rat brain after intravenous administration in presence of reboxetine after 60 min. Particulars: in vivo, 1 h. The data set is classed as ADME, organism-based. An outline of the steps:
as §4

Data set [15] is described as follows: Ratio of radioactivity in brainstem of rat brain to that of rat cerebellum after intravenous administration after 5 min. The format is functional. In short, it runs like this: as §2
Data set [16] is described as follows: Ratio of radioactivity in rest of rat brain to that of rat cerebellum after intravenous administration after 30 min. The format is functional. An outline of the steps: as §2
The test system of data set [17] is Rattus norvegicus. In words: Distribution of the radio labelled compound in thyroid of rat brain after intravenous administration in presence of reboxetine after 60 min. The data set is classed as ADME, organism-based, Thyroid gland. Particulars: in vivo, 1 h. An outline of the steps: as §1
In data set [18] the test system is Rattus norvegicus. In words: Distribution of the radio labelled compound in frontal cortex of rat brain after intravenous administration in absence of blocker after 60 min. The format is ADME, organism-based. Particulars: in vivo, 1 h. An outline of the steps:
as §1

A short description of data set [19]: Ratio of radioactivity in hypothalamus of rat brain to that of rat cerebellum after intravenous administration after 60 min. The format is functional. An outline of the steps:
as §2

Data set [20] is described as follows: Ratio of radioactivity in striatum of rat brain to that of rat cerebellum after intravenous administration after 5 min. The data set is classed as functional. An outline of the steps:
as §2

As to `COC(=O)C1C(c2ccc(/C=C\[123I])cc2)CC2CCC1N2C` (stereo not given), the Activity in the data set with Rattus norvegicus [1] was 0.34; with Rattus norvegicus [3], 0.82; in the data set with Rattus norvegicus [5] it was 0.66; with Rattus norvegicus [6] it was 0.49; with Rattus norvegicus [7] it was 0.13; in the data set with Rattus norvegicus [9], 0.17. Further, the Activity in the data set on Rattus norvegicus [10] was 0.42; in the data set with Rattus norvegicus [11], 0.43; in the data set with Rattus norvegicus [12], 1.11; in the data set on Rattus norvegicus [14], 0.36; in the data set with Rattus norvegicus [17] it was 1.12; in the data set with Rattus norvegicus [18] it was 0.53. Moreover, the Ratio is reported as 1.8 in data set [2]; 1.1 in data set [4]; 4.3 in data set [8]; 1.5 in data set [13]; 1 in [15]; 1.6 in data set [16]. Besides, the Ratio in data set [19] is given as 2.6; in [20], 1.1.
